Experimental data: ChEMBL document CHEMBL4261658, “4-Hydroxy-3-nitro-5-ureido-benzenesulfonamides Selectively Target the Tumor-Associated Carbonic Anhydrase Isoforms IX and XII Showing Hypoxia-Enhanced Antiproliferative Profiles” (J Med Chem, 2018)

Columns and labels:
Carbonic anhydrase 9 = Carbonic anhydrase 9 (Homo sapiens, UniProt Q16790); test: Inhibition of carbonic anhydrase 9 (unknown origin) preincubated for 15 mins by stopped flow CO2 hydration assay
Carbonic anhydrase 12 = Carbonic anhydrase 12 (Homo sapiens, UniProt O43570)
HT-29 [1] = test: Cytotoxicity against human HT-29 cells assessed as reduction in cell viability after 48 hrs under normoxic conditions by MTT assay; format: functional, cell-based
Procedure, shortened: (§1)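 Cells cultured in high-glucose DMEM with 20% FBS at 37 °C and 5% CO2, seeded at 1x10^4/well, then dosed 24 h later (0–200 μM) for 48 h. Hypoxia: 1% O2, 5% CO2, balance N2 in a hypoxic workstation; normoxia: 20% O2 in air, 5% CO2. MTT (1 mg/ml) for 30 min at 37 °C, formazan dissolved in DMSO, A550. Untreated control set to 100%; quadruplicates, ≥3 cell batches, mean ± S.E.M.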

MDA-MB-231 [2] = test: Cytotoxicity against human MDA-MB-231 cells assessed as reduction in cell viability after 48 hrs under normoxic conditions by MTT assay; format: functional, cell-based; procedure, shortened: as §1
PC-3 [3] = test: Cytotoxicity against human PC3 cells assessed as reduction in cell viability after 48 hrs under normoxic conditions by MTT assay; format: functional, cell-based; procedure, shortened: as §1
HT-29 [4] = test: Cytotoxicity against human HT-29 cells assessed as reduction in cell viability after 48 hrs under hypoxic conditions by MTT assay; format: functional, cell-based; procedure, shortened: as §1
MDA-MB-231 [5] = test: Cytotoxicity against human MDA-MB-231 cells assessed as reduction in cell viability after 48 hrs under hypoxic conditions by MTT assay; format: functional, cell-based; procedure, shortened: as §1
PC-3 [6] = test: Cytotoxicity against human PC3 cells assessed as reduction in cell viability after 48 hrs under hypoxic conditions by MTT assay; format: functional, cell-based; procedure, shortened: as §1
MDA-MB-231 [7] = test: Cytotoxicity against human MDA-MB-231 cells assessed as cell viability at 200 uM after 48 hrs under hypoxic conditions by MTT assay (reference value: 100%); format: functional; details: MDA-MB-231, 48 h, read-out: Activity; procedure, shortened: as §1
MDA-MB-231 [8] = test: Cytotoxicity against human MDA-MB-231 cells assessed as cell viability at 30 uM after 48 hrs under normoxic conditions by MTT assay (reference value: 100%); format: functional; details: MDA-MB-231, 48 h, read-out: Activity; procedure, shortened: as §1
MDA-MB-231 [9] = test: Cytotoxicity against human MDA-MB-231 cells assessed as cell viability at 100 uM after 48 hrs under normoxic conditions by MTT assay (reference value: 100%); format: functional; details: MDA-MB-231, 48 h, read-out: Activity; procedure, shortened: as §1
MDA-MB-231 [10] = test: Cytotoxicity against human MDA-MB-231 cells assessed as cell viability at 200 uM after 48 hrs under normoxic conditions by MTT assay (reference value: 100%); format: functional; details: MDA-MB-231, 48 h, read-out: Activity; procedure, shortened: as §1
MDA-MB-231 [11] = test: Cytotoxicity against human MDA-MB-231 cells assessed as cell viability at 100 uM after 48 hrs under hypoxic conditions by MTT assay (reference value: 100%); format: functional; details: MDA-MB-231, 48 h, read-out: Activity; procedure, shortened: as §1
MDA-MB-231 [12] = test: Cytotoxicity against human MDA-MB-231 cells assessed as cell viability at 30 uM after 48 hrs under hypoxic conditions by MTT assay (reference value: 100%); format: functional; details: MDA-MB-231, 48 h, read-out: Activity; procedure, shortened: as §1
PC-3 [13] = test: Cytotoxicity against human PC3 cells assessed as cell viability at 30 uM after 48 hrs under normoxic conditions by MTT assay (reference value: 100%); format: functional; details: PC-3, 48 h, read-out: Activity; procedure, shortened: as §1
PC-3 [14] = test: Cytotoxicity against human PC3 cells assessed as cell viability at 100 uM after 48 hrs under normoxic conditions by MTT assay (reference value: 100%); format: functional; details: PC-3, 48 h, read-out: Activity; procedure, shortened: as §1
PC-3 [15] = test: Cytotoxicity against human PC3 cells assessed as cell viability at 200 uM after 48 hrs under normoxic conditions by MTT assay (reference value: 100%); format: functional; details: PC-3, 48 h, read-out: Activity; procedure, shortened: as §1
PC-3 [16] = test: Cytotoxicity against human PC3 cells assessed as cell viability at 30 uM after 48 hrs under hypoxic conditions by MTT assay (reference value: 100%); format: functional; details: PC-3, 48 h, read-out: Activity; procedure, shortened: as §1
PC-3 [17] = test: Cytotoxicity against human PC3 cells assessed as cell viability at 100 uM after 48 hrs under hypoxic conditions by MTT assay (reference value: 100%); format: functional; details: PC-3, 48 h, read-out: Activity; procedure, shortened: as §1
PC-3 [18] = test: Cytotoxicity against human PC3 cells assessed as cell viability at 200 uM after 48 hrs under hypoxic conditions by MTT assay (reference value: 100%); format: functional; details: PC-3, 48 h, read-out: Activity; procedure, shortened: as §1
HT-29 [19] = test: Cytotoxicity against human HT-29 cells assessed as cell viability at 30 uM after 48 hrs under normoxic conditions by MTT assay (reference value: 100%); format: functional; details: for viability at 30 µM: Homo sapiens, HT-29, 48 h, read-out: Activity; procedure, shortened: as §1
HT-29 [20] = test: Cytotoxicity against human HT-29 cells assessed as cell viability at 100 uM after 48 hrs under normoxic conditions by MTT assay (reference value: 100%); format: functional; details: for viability at 100 µM: Homo sapiens, HT-29, 48 h, read-out: Activity; procedure, shortened: as §1
HT-29 [21] = test: Cytotoxicity against human HT-29 cells assessed as cell viability at 200 uM after 48 hrs under normoxic conditions by MTT assay (reference value: 100%); format: functional; details: for viability at 200 µM: Homo sapiens, HT-29, 48 h, read-out: Activity; procedure, shortened: as §1
HT-29 [22] = test: Cytotoxicity against human HT-29 cells assessed as cell viability at 30 uM after 48 hrs under hypoxic conditions by MTT assay (reference value: 100%); format: functional; details: for viability at 30 µM: Homo sapiens, HT-29, 48 h, read-out: Activity; procedure, shortened: as §1
HT-29 [23] = test: Cytotoxicity against human HT-29 cells assessed as cell viability at 100 uM after 48 hrs under hypoxic conditions by MTT assay (reference value: 100%); format: functional; details: for viability at 100 µM: Homo sapiens, HT-29, 48 h, read-out: Activity; procedure, shortened: as §1
HT-29 [24] = test: Cytotoxicity against human HT-29 cells assessed as cell viability at 200 uM after 48 hrs under hypoxic conditions by MTT assay (reference value: 100%); format: functional; details: for viability at 200 µM: Homo sapiens, HT-29, 48 h, read-out: Activity; procedure, shortened: as §1

Sequence of Carbonic anhydrase 12 (O43570 whole entry): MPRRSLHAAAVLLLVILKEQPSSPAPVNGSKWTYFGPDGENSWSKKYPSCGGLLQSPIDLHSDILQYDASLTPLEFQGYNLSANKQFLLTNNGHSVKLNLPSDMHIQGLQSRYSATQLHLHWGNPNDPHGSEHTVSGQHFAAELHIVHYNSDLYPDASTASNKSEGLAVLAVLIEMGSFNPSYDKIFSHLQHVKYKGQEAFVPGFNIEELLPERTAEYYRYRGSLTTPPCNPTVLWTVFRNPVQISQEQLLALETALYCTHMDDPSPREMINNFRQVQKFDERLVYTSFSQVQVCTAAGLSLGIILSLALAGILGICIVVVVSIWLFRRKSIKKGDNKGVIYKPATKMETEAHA

SMILES: COc1cccc(NC(=O)Nc2cc(S(N)(=O)=O)cc([N+](=O)[O-])c2O)c1
- Ki (Carbonic anhydrase 9): 460 nM
- Ki (Carbonic anhydrase 12): 530 nM

SMILES: NS(=O)(=O)c1cc(NC(=O)Nc2ccc(F)cc2)c(O)c([N+](=O)[O-])c1
- Ki (Carbonic anhydrase 9): 340 nM
- Ki (Carbonic anhydrase 12): 500 nM
- Activity (HT-29 [1]): Dose-dependent effect
- IC50 (HT-29 [1]; HT-29, 48 h): > 200000 nM
- Activity (MDA-MB-231 [2]): Dose-dependent effect
- IC50 (MDA-MB-231 [2]; MDA-MB-231, 48 h): > 200000 nM
- Activity (PC-3 [3]): Dose-dependent effect
- IC50 (PC-3 [3]; PC-3, 48 h): > 200000 nM
- Activity (HT-29 [4]): Dose-dependent effect
- IC50 (HT-29 [4]; HT-29, 48 h): > 200000 nM
- Activity (MDA-MB-231 [5]): Dose-dependent effect
- IC50 (MDA-MB-231 [5]; MDA-MB-231, 48 h): > 200000 nM
- Activity (PC-3 [6]): Dose-dependent effect
- IC50 (PC-3 [6]; PC-3, 48 h): 134000 nM
- viability at 200 µM (MDA-MB-231 [7]): 61.7%
- viability at 30 µM (MDA-MB-231 [8]): 100%
- viability at 100 µM (MDA-MB-231 [9]): 92.8%
- viability at 200 µM (MDA-MB-231 [10]): 90.3%
- viability at 100 µM (MDA-MB-231 [11]): 68.4%
- viability at 30 µM (MDA-MB-231 [12]): 84.8%
- viability at 30 µM (PC-3 [13]): 86.9%
- viability at 100 µM (PC-3 [14]): 71.7%
- viability at 200 µM (PC-3 [15]): 56.2%
- viability at 30 µM (PC-3 [16]): 83%
- viability at 100 µM (PC-3 [17]): 61.3%
- viability at 200 µM (PC-3 [18]): 23.5%
- viability at 30 µM (HT-29 [19]): 110%
- viability at 100 µM (HT-29 [20]): 112%
- viability at 200 µM (HT-29 [21]): 107%
- viability at 30 µM (HT-29 [22]): 90.8%
- viability at 100 µM (HT-29 [23]): 88.2%
- viability at 200 µM (HT-29 [24]): 79.3%

SMILES: CC(=O)Nc1nnc(S(N)(=O)=O)s1 [ACETAZOLAMIDE]
- Activity (HT-29 [19]): 96.9%
- Activity (HT-29 [20]): 100.7%
- Activity (HT-29 [21]): 96.9%
- Activity (HT-29 [22]): 107.6%
- Activity (HT-29 [23]): 101.7%
- Activity (HT-29 [24]): 90.9%

SMILES: NS(=O)(=O)c1ccc(NC(=O)Nc2ccc(F)cc2)cc1 [SLC-0111]
- viability at 200 µM (MDA-MB-231 [7]): 103%
- viability at 30 µM (MDA-MB-231 [8]): 83.4%
- viability at 100 µM (MDA-MB-231 [9]): 86.6%
- viability at 200 µM (MDA-MB-231 [10]): 56.9%
- viability at 100 µM (MDA-MB-231 [11]): 107%
- viability at 30 µM (MDA-MB-231 [12]): 103%
- viability at 30 µM (PC-3 [13]): 109%
- viability at 100 µM (PC-3 [14]): 109%
- viability at 200 µM (PC-3 [15]): 83.1%
- viability at 30 µM (PC-3 [16]): 90.8%
- viability at 100 µM (PC-3 [17]): 106%
- viability at 200 µM (PC-3 [18]): 95.8%
- viability at 30 µM (HT-29 [19]): 62.4%
- viability at 100 µM (HT-29 [20]): 50.3%
- viability at 200 µM (HT-29 [21]): 35.6%
- viability at 30 µM (HT-29 [22]): 85.3%
- viability at 100 µM (HT-29 [23]): 71.5%
- viability at 200 µM (HT-29 [24]): 56.4%

SMILES: NS(=O)(=O)c1cc(NC(=O)N[C@@H]2C(O)O[C@@H](CO)[C@H](O)[C@H]2O)c(O)c([N+](=O)[O-])c1 (some centres undefined)
- Ki (Carbonic anhydrase 9): 170 nM
- Ki (Carbonic anhydrase 12): 160 nM

SMILES: Cc1cc(C)cc(NC(=O)Nc2cc(S(N)(=O)=O)cc([N+](=O)[O-])c2O)c1
- Ki (Carbonic anhydrase 9): 530 nM
- Ki (Carbonic anhydrase 12): 620 nM

SMILES: NS(=O)(=O)c1cc(NC(=O)c2ccccc2)c(OC(=O)c2ccccc2)c([N+](=O)[O-])c1
- Ki (Carbonic anhydrase 9): 130 nM
- Ki (Carbonic anhydrase 12): 300 nM
